Several values for one entry are separate records, joined by “and”; a condition that tells them apart may be missing. Equal entries are not always repeated. Where two headings read alike, the source gives them in different places.
Key:
[1] = format: in vivo, human; details: for half-life / Cmax / AUC(0-t) / AUC(0-inf): human, plasma; for AUC(0-t): Uncorrected AUC0-last; for AUC(0-t) / AUC(0-inf) / % AUC0-∞ extrapolated from AUC0-last / AUC0-∞ corrected for TBW-normalized dose / CL/F normalized to TBW / Cmax corrected for LBW-normalized dose / Cmax corrected for TBW-normalized dose / Vd/F normalized to TBW: mean ± SD; for AUC(0-inf): Uncorrected AUC0-∞; for tlag: median (range)
Method in brief: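 Fasted obese children 6–17 y, CYP2C19-genotyped (*2, *3, *4, *17; classed EM/IM/PM), received a single oral dose of ~1.2 mg/kg LBW. Catheter blood was drawn predose, half-hourly 0.5–4 h, and at 6 and 8 h, plus 12 h for PMs. Parent and sulfone metabolite were measured by validated LC-MS/MS in duplicate, using the mean. Noncompartmental analysis: λz from ≥3 terminal points, linear trapezoidal AUC, AUCinf = AUClast + CT/λz; Cmax and AUC corrected to 1 mg/kg TBW or LBW dose.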

[2] = historical nonobese peers, mean ± SD, ref Ward et al.[22], cited from earlier work
Safety and tolerability = format: in vivo, human
[3] = both, oral, obese, age 6–11 y (n = 18)
[4] = both, oral, obese, age 12–17 y (n = 21)
[5] = non-PMs, Morbidly obese (BMI >99%), mean (SD)
[6] = non-PMs, obesity status Obese (BMI ≥95%), mean (SD)
[7] = obese non-PMs, ALT High (>Q3), mean (SD)
[8] = obese non-PMs, ALT Low (<Q1), mean (SD)
[9] = obese non-PMs, AST High (>Q3), mean (SD)
[10] = obese non-PMs, AST Low (<Q1), mean (SD)
[11] = obese non-PMs, Female, mean (SD)
[12] = obese non-PMs, Waist:hip ratio High (>Q3), mean (SD)
[13] = obese non-PMs, Waist:hip ratio Low (<Q1), mean (SD)
[14] = obese, 2C19 genotype EM, mean (SD)
[15] = obese, 2C19 genotype IM, mean (SD)
[16] = obese, age 6–11 y, non-PMs, mean, SD

SMILES: COc1ccnc(C[S+]([O-])c2nc3ccc(OC(F)F)cc3[nH]2)c1OC (stereo not drawn) [pantoprazole]
- half-life ([1]; both, im, t1/2, obese, 2C19 genotype IM, mean (SD)): 63 min
- Cmax ([1]; both, oral): 4100 ± 1180 ng/mL
- AUC(0-t) [1, 3]: 6170 ± 2170 ng·h/mL
- AUC(0-t) [1, 4]: 7470 ± 2800 ng·h/mL
- AUC(0-inf) [1, 3]: 6260 ± 2260 ng·h/mL
- AUC(0-inf) [1, 4]: 7690 ± 3450 ng·h/mL
- half-life ([1]; both, oral, t1/2, non-PMs, Morbidly obese (BMI >99%), mean (SD)): 61.8 min
- half-life ([1]; both, oral, t1/2, non-PMs, obesity status Obese (BMI ≥95%), mean (SD)): 58.2 min
- half-life ([1]; both, oral, t1/2, obese non-PMs, ALT High (>Q3), mean (SD)): 57.6 min
- half-life ([1]; both, oral, t1/2, obese non-PMs, ALT Low (<Q1), mean (SD)): 58.2 min
- half-life ([1]; both, oral, t1/2, obese non-PMs, AST High (>Q3), mean (SD)): 51 min
- half-life ([1]; both, oral, t1/2, obese non-PMs, AST Low (<Q1), mean (SD)): 63.6 min
- half-life ([1]; both, oral, t1/2, obese, 2C19 genotype EM, mean (SD)): 57 min
- half-life ([1]; both, oral, t1/2, obese, age 12–17 y, mean, SD): 64.8 ± 15.6 min
- Cmax ([1]; both, po): 4270 ± 1430 ng/mL
- half-life ([1]; female, oral, t1/2, obese non-PMs, mean (SD)): 61.8 min
- half-life ([1]; male, oral, t1/2, obese non-PMs, mean (SD)): 57 min
- AUC0-∞ corrected for LBW-normalized dose [1, 5]: 6.17 (1.89) mcg*h/mL/1 mg/kg LBW
- CL/F normalized by LBW [1, 5]: 0.18 (0.06) L/h/kg LBW
- Vd/F normalized by LBW [1, 5]: 0.25 (0.05) L/kg LBW
- AUC0-∞ corrected for LBW-normalized dose [1, 6]: 6.36 (2.97) mcg*h/mL/1 mg/kg LBW
- CL/F normalized by LBW [1, 6]: 0.20 (0.11) L/h/kg LBW
- Vd/F normalized by LBW [1, 6]: 0.25 (0.09) L/kg LBW
- AUC0-∞ corrected for LBW-normalized dose [1, 7]: 6.12 (2.08) mcg*h/mL/1 mg/kg LBW
- CL/F normalized by LBW [1, 7]: 0.18 (0.07) L/h/kg LBW
- Vd/F normalized by LBW [1, 7]: 0.25 (0.09) L/kg LBW
- AUC0-∞ corrected for LBW-normalized dose [1, 8]: 5.75 (1.97) mcg*h/mL/1 mg/kg LBW
- CL/F normalized by LBW [1, 8]: 0.19 (0.06) L/h/kg LBW
- Vd/F normalized by LBW [1, 8]: 0.25 (0.04) L/kg LBW
- AUC0-∞ corrected for LBW-normalized dose [1, 9]: 5.66 (1.40) mcg*h/mL/1 mg/kg LBW
- CL/F normalized by LBW [1, 9]: 0.19 (0.06) L/h/kg LBW
- Vd/F normalized by LBW [1, 9]: 0.23 (0.05) L/kg LBW
- AUC0-∞ corrected for LBW-normalized dose [1, 10]: 6.04 (1.97) mcg*h/mL/1 mg/kg LBW
- CL/F normalized by LBW [1, 10]: 0.19 (0.09) L/h/kg LBW
- Vd/F normalized by LBW [1, 10]: 0.27 (0.06) L/kg LBW
- Vd/F normalized by LBW ([1]; obese non-PMs, Female (n = 18), mean (SD)): 0.28 (0.08) L/kg LBW
- Vd/F normalized by LBW ([1]; obese non-PMs, Female (n = 18), mean (SD), listed as Pantoprazole): 0.28 [0.08] L/kg LBW
- AUC0-∞ corrected for LBW-normalized dose [1, 11]: 6.03 (3.20) mcg*h/mL/1 mg/kg LBW
- CL/F normalized by LBW [1, 11]: 0.21 (0.11) L/h/kg LBW
- Vd/F normalized by LBW ([1]; obese non-PMs, Male (n = 17), mean (SD)): 0.22 (0.06) L/kg LBW
- Vd/F normalized by LBW ([1]; obese non-PMs, Male (n = 17), mean (SD), listed as Pantoprazole): 0.22 [0.06] L/kg LBW
- AUC0-∞ corrected for LBW-normalized dose ([1]; obese non-PMs, Male, mean (SD)): 6.57 (1.88) mcg*h/mL/1 mg/kg LBW
- CL/F normalized by LBW ([1]; obese non-PMs, Male, mean (SD)): 0.17 (0.06) L/h/kg LBW
- AUC0-∞ corrected for LBW-normalized dose [1, 12]: 6.63 (3.57) mcg*h/mL/1 mg/kg LBW
- CL/F normalized by LBW [1, 12]: 0.20 (0.13) L/h/kg LBW
- Vd/F normalized by LBW [1, 12]: 0.24 (0.09) L/kg LBW
- AUC0-∞ corrected for LBW-normalized dose [1, 13]: 5.76 (2.31) mcg*h/mL/1 mg/kg LBW
- CL/F normalized by LBW [1, 13]: 0.20 (0.09) L/h/kg LBW
- Vd/F normalized by LBW [1, 13]: 0.28 (0.08) L/kg LBW
- AUC0-∞ corrected for LBW-normalized dose [1, 14]: 5.09 (1.81) mcg*h/mL/1 mg/kg LBW
- CL/F normalized by LBW [1, 14]: 0.23 (0.10) L/h/kg LBW
- Vd/F normalized by LBW [1, 14]: 0.29 (0.07) L/kg LBW
- AUC0-∞ corrected for LBW-normalized dose [1, 15]: 7.90 (2.72) mcg*h/mL/1 mg/kg LBW
- CL/F normalized by LBW [1, 15]: 0.14 (0.05) L/h/kg LBW
- Vd/F normalized by LBW [1, 15]: 0.20 (0.04) L/kg LBW
- tlag ([1]; obese, age 6–11 y (n = 18), single oral dose): 1.5 (1.0–3) h
- % AUC0-∞ extrapolated from AUC0-last ([1]; obese, age 6–11 y (n = 18)): 1.2 ± 1.6%
- AUC0-∞ corrected for TBW-normalized dose ([1]; obese, age 6–11 y (n = 18)): 8.87 ± 4.00 mcg*h/mL/1 mg/kg TBW
- CL/F normalized to TBW ([1]; obese, age 6–11 y (n = 18)): 0.14 ± 0.07 L/h/kg TBW
- Cmax corrected for LBW-normalized dose ([1]; obese, age 6–11 y (n = 18)): 3.87 ± 1.39 mcg/mL/1 mg/kg LBW
- Cmax corrected for TBW-normalized dose ([1]; obese, age 6–11 y (n = 18)): 5.99 ± 2.13 mcg/mL/1 mg/kg TBW
- Vd/F normalized to TBW ([1]; obese, age 6–11 y (n = 18)): 0.16 ± 0.05 L/kg TBW
- AUC0-∞ corrected for LBW-normalized dose [1, 16]: 5.73 ± 2.48 mcg*h/mL/1 mg/kg LBW and 5.73 (2.48) mcg*h/mL/1 mg/kg LBW
- CL/F normalized to LBW [1, 16]: 0.21 ± 0.11 L/h/kg LBW and 0.21 (0.11) L/h/kg LBW
- Vd/F normalized to LBW [1, 16]: 0.25 ± 0.09 L/kg LBW and 0.25 (0.09) L/kg LBW
- % AUC0-∞ extrapolated from AUC0-last ([1]; obese, age 12–17 y (n = 21)): 2.5 ± 3.3%
- AUC0-∞ corrected for TBW-normalized dose ([1]; obese, age 12–17 y (n = 21)): 11.56 ± 4.81 mcg*h/mL/1 mg/kg TBW
- CL/F normalized to TBW ([1]; obese, age 12–17 y (n = 21)): 0.10 ± 0.04 L/h/kg TBW
- Cmax corrected for LBW-normalized dose ([1]; obese, age 12–17 y (n = 21)): 3.7 ± 0.99 mcg/mL/1 mg/kg LBW
- Cmax corrected for TBW-normalized dose ([1]; obese, age 12–17 y (n = 21)): 6.23 ± 1.73 mcg/mL/1 mg/kg TBW
- Vd/F normalized to TBW ([1]; obese, age 12–17 y (n = 21)): 0.14 ± 0.04 L/kg TBW
- tlag ([1]; obese, age 12–17 y (n = 21)): 2.0 (1.0–8.0) h
- AUC0-∞ corrected for LBW-normalized dose ([1]; obese, age 12–17 y, mean, SD): 6.82 ± 2.70 mcg*h/mL/1 mg/kg LBW and 6.82 (2.70) mcg*h/mL/1 mg/kg LBW
- CL/F normalized to LBW ([1]; obese, age 12–17 y, mean, SD): 0.17 ± 0.06 L/h/kg LBW and 0.17 (0.06) L/h/kg LBW
- Vd/F normalized to LBW ([1]; obese, age 12–17 y, mean, SD): 0.25 ± 0.07 L/kg LBW and 0.25 (0.07) L/kg LBW
- AUC0-∞, PM relative to all the non-PMs ([1]; only CYP2C19 PM vs non-PMs, higher): greater than 2 fold
- AUC0-∞ corrected for TBW-normalized dose ([2]; age 6–11 y (n = 13)): 3.1 ± 1.4 mcg*h/mL/1 mg/kg TBW
- CL/F normalized to TBW ([2]; age 6–11 y (n = 13)): 0.40 ± 0.22 L/h/kg TBW
- Cmax corrected for TBW-normalized dose ([2]; age 6–11 y (n = 13)): 2.1 ± 1.1 mcg/mL/1 mg/kg TBW
- Uncorrected AUC0-∞ ([2]; age 6–11 y (n = 13)): 3800 ± 1800 ng·h/mL
- Vd/F normalized to TBW ([2]; age 6–11 y (n = 13)): 0.40 ± 0.27 L/kg TBW
- t1/2 ([2]; age 6–11 y (n = 13)): 42 ± 12 min
- AUC0-∞ corrected for TBW-normalized dose ([2]; age 12–17 y (n = 11)): 6.9 ± 3.4 mcg*h/mL/1 mg/kg TBW
- CL/F normalized to TBW ([2]; age 12–17 y (n = 11)): 0.18 ± 0.08 L/h/kg TBW
- Cmax corrected for TBW-normalized dose ([2]; age 12–17 y (n = 11)): 3.7 ± 1.8 mcg/mL/1 mg/kg TBW
- Uncorrected AUC0-∞ ([2]; age 12–17 y (n = 11)): 4300 ± 3100 ng·h/mL
- Uncorrected Cmax ([2]; age 12–17 y (n = 11)): 2200 ± 1400 ng/mL
- Vd/F normalized to TBW ([2]; age 12–17 y (n = 11)): 0.21 ± 0.06 L/kg TBW
- t1/2 ([2]; age 12–17 y (n = 11)): 54 ± 18 min
- Study participants with AEs (Safety and tolerability; 7 of the 41 study participants, nine AEs, single oral dose): 17%
- Serious AEs (Safety and tolerability; 41 participants, single oral dose, follow-up day 10–13): No serious AEs
- Severity of AEs (Safety and tolerability; all AEs): mild
- AEs considered related to study drug (Safety and tolerability; two AEs (headache and hiccups)): 5%

Source: paper PMC5806153 (The Journal of pediatrics, 2018)
